Compound activity: PubChem BioAssay, Sanford-Burnham Center for Chemical Genomics
Apaf-1 inh = inhibitors of human Apaf-1 apoptosome, primary screen, biochemical, DEVD-Rh110 fluorescence, uHTS | Apoptotic protease-activating factor 1 (Homo sapiens), O14727 | reconstituted apoptosome caspase-3 activity | AID 489030, 2010 | inhibition, % at 20 µM | 330,000 tested, 0.71% active; active means inhibition of at least 40% at 20 µM;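 further: plate controls were DMSO wells for no effect and DEVD-CHO caspase inhibitor wells for full effect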
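Assay system: Apoptosome proteins | Medium: pH 7.5 Hepes buffer with CHAPS, BSA, DTT | Also added: Cytochrome c and DEVD-Rh110 substrate | Times: 30 min plus 50 min, RT | Detection: Rhodamine 110 fluorescence at Ex 480/Em 540 nm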
SENP8 block-1 = human SENP8 protease inhibitors, primary screen, biochemical, fluorescence, Nedd8 protein substrate, uHTS | Sentrin-specific protease 8 (Homo sapiens), Q96LD8 | recombinant SENP8 | inhibition, % at 20 µM | 360,000 tested, 0.64% active; in the data active means inhibition mostly above about 40%, no sharp cut-off; inactive means mostly below about 27%
UBC13 inh = UBC13 polyubiquitin chain formation inhibitors, primary screen, biochemical, TR-FRET, uHTS | Ubiquitin-conjugating enzyme E2 N (Homo sapiens), P61088 | inhibition, % at 20 µM | 330,000 tested, 0.47% active; in the data active means inhibition above about 45%, passing the limit was not always enough; inconclusive means no clear call, values can overlap the other calls
SENP6 inh = SENP6 protease inhibitors, primary screen, biochemical, luminescence, uHTS | Sentrin-specific protease 6 (Homo sapiens), Q9GZR1 | Recombinant SENP6 catalytic domain, aminoluciferin luminescence | inhibition, % at 10 µM | 330,000 tested, 1.8% active;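 active means inhibition above about 50% at the single tested dose, limit read from the data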;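 further: plate controls were DMSO wells with enzyme for no effect and DMSO wells lacking enzyme for full effect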
SENP8 block-2 = SENP8 protease inhibitors, primary screen, biochemical, luminescence; Sentrin-specific protease 8 (Homo sapiens), Q96LD8; purified SENP8, Z-RLRGG-aminoluciferin cleavage; inhibition, % at 10 µM; 330,000 tested, 1.2% active; in the data active means inhibition above about 50%
SENP7 block = SENP7 protease inhibitors, primary screen, biochemical, luminescence, uHTS; Sentrin-specific protease 7 (Homo sapiens), Q9BQF6; recombinant SENP7, Z-RLRGG-aminoluciferin luminescence, 40 min; inhibition, % at 5 µM; 330,000 tested, 1.5% active;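 active means inhibition above about 50% at the single test dose, limit read from the data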;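 further: plate controls were DMSO with enzyme for no effect and no enzyme buffer wells for full effect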
Casp3 counter = CASP3 inhibitor validation, counterassay for project on UBE2N polyubiquitination blockers, biochemical, one dose. inhibition, % at 20 µM. shares compounds with UBC13 inh. Recombinant caspase-3, Caspase-Glo 3/7 luminescence, 60 min. AID 488856, 2010. 1,400 tested, 4% active;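 active means mean inhibition across replicates above about 26%, limit read from the data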;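 further: plate controls were DMSO with caspase-3 for no effect and DMSO wells lacking enzyme for full effect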
UBC13 conf = UBC13 polyubiquitination inhibitors, single-point retest, confirmation, biochemical, TR-FRET, single concentration | inhibition, % at 10 µM | 1,400 tested, 68% active | shares compounds with UBC13 inh; in the data active means inhibition above about 45%; inconclusive means no clear call, values can overlap the other calls
An asterisk follows results filed as active; i = inactive; u = inconclusive; x = no result given. Most compounds without a hit are left out; they make up all but 3% or so of the library.

SMILES | Apaf-1 inh | SENP8 block-1 | UBC13 inh | SENP6 inh | SENP8 block-2 | SENP7 block | Casp3 counter | UBC13 conf
COc1ccc(OC)c2sc(N(CCCN(C)C)C(=O)c3ccc(S(=O)(=O)N4CCc5ccccc5C4)cc3)nc12 | 55* | x | 100* | -84 | 5 | 4 | -2 | 118*
N#Cc1ccsc1NC(=O)C1CCN(C(=O)c2ccc(Cl)cc2)CC1 | 6 | -2 | 48* | 1 | 4 | -7 | -2 | 79*
CNC(=O)c1ccccc1NC(=O)c1cccc(S(=O)(=O)N2CCC(C)CC2)c1 | 13 | 33 | 50* | -5 | -6 | -4 | 2 | 58*
COc1cccc(/C=C2/Sc3ccc(C(=O)NCCN4CCCC4)cc3NC2=O)c1 | 24 | -84 | 50* | -5 | -6 | 4 | -2 | 74*
COc1cccc(NC(=O)CSc2nc3ccccc3c(=O)n2Cc2cccs2)c1 | 0 | 12 | 61* | 5 | 1 | 5 | 4 | 58*
O=C(NCc1ccccc1)c1nc2ccccc2s1 | 14 | 14 | -3 | 8 | -4 | 9 | x | x
CC(C)CNC(=S)NNC(=O)c1csc2ccccc12 | 6 | 5 | -3 | 7 | 4 | 21 | x | x
O=CNc1cc(-c2cccc(O)c2)cn2c(-c3ccc(F)cc3)cnc12 | x | -311 | x | x | x | x | x | x
CCOc1ccccc1NC(=O)C(OC(=O)c1ccc(O)cc1)c1ccccc1 (centres undefined) | -28 | 12 | 78* | -19 | -6 | -8 | -2 | 89*
CCc1ccc(Nc2n[n+](-c3ccccc3)c(/C=C/c3ccccc3)s2)cc1 | 18 | x | 70* | -4 | -6 | -6 | 4 | 24
Nc1ccc2nc(-c3cccs3)[nH]c2c1 | 2 | -313 | 0 | 39 | 20 | 0 | x | x
O=C(Nc1ccc(C2=NCCN2)cc1)c1ccc(C(=O)Nc2ccc(C3=NCCN3)cc2)c([N+](=O)[O-])c1 | -18 | 18 | 107* | 18 | -1 | -5 | 2 | 123*
COC(=O)c1ccc2nc(-c3cccc(Cl)c3)c(Cc3ccsc3)n2c1 | x | -348 | x | x | x | x | x | x
CC[C@H]1CN2CCc3cc(OC)c(OC)cc3C2C[C@@H]1C[C@H]1NCCc2cc(OC)c(OC)cc21 (some centres undefined) | -10 | 6 | 53* | 11 | 6 | -14 | 3 | 10
NCCCC[C@@H]1NC(=O)c2cc([N+](=O)[O-])cc(F)c2NCCCC[C@@H](C(N)=O)NC(=O)[C@H](CCC(N)=O)NC1=O | -3 | 9 | 74* | -6 | -12 | -8 | 1 | 56*
COc1ccc2nc3oc(C(=O)NC4CCN(Cc5ccccc5)CC4)cc3cc2c1 | 19 | i | 58* | -12 | -8 | -7 | 0 | 26
CC(=O)Nc1cc(-c2cccc(CO)c2)cn2c(-c3ccc(F)cc3)cnc12 | x | -256 | x | x | x | x | x | x
Cc1cc(C)c2sc(N(CCCN(C)C)C(=O)c3ccc(S(=O)(=O)N(C)Cc4ccccc4)cc3)nc2c1 | 37 | 13 | 96* | -20 | 3 | -5 | 2 | 115*
CC(=O)Nc1sc2c(c1-c1nc3ccccc3s1)CCN(C(C)C)C2 | 30 | -467 | 60* | 2 | 9 | 9 | 5 | 18
C[C@@H]1CCCCO[C@@H](CN(C)S(=O)(=O)c2cn(C)cn2)[C@@H](C)CN([C@H](C)CO)C(=O)c2cc(N(C)C)ccc2O1 | x | -33 | x | x | x | x | x | x
CCCCn1c(-c2cccs2)nc2nc3ccccc3nc21 | 19 | -288 | 56* | 2 | -10 | -5 | -1 | 45*
O=C(Nc1ccccc1N1CCOCC1)c1cc2ccccc2o1 | 14 | -2 | 4 | -9 | -5 | 2 | x | x
O=C(/C=C/[C@H]1O[C@@H](n2ccc(=O)[nH]c2=O)[C@H](O)[C@@H]1O)NCc1ccco1 | x | 15 | x | x | x | x | x | x
CC(=O)c1ccc(OCc2nnn(CC(=O)O)c2-c2ccccc2)cc1 | x | 9 | x | x | x | x | x | x
NCCCC[C@@H]1NC(=O)c2cc([N+](=O)[O-])cc(F)c2NCCCC[C@@H](C(N)=O)NC(=O)CNC1=O | 4 | 17 | 85* | 2 | -8 | -6 | -4 | 77*
SMILES | Apaf-1 inh | SENP8 block-1 | UBC13 inh | SENP6 inh | SENP8 block-2 | SENP7 block | Casp3 counter | UBC13 conf
O=C(NC(=S)Nc1ccc(N2CCN(C(=O)c3ccccc3)CC2)cc1)c1cccs1 | 11 | 20 | 48* | 5 | -1 | 7 | 0 | 56*
COc1cccc(NC(=O)N2CCCCCC2)c1 | 0 | 10 | -6 | 0 | -7 | -3 | x | x
CCNC(=O)C1CCCN(C(=O)c2ccc(OC(F)F)cc2)CC1 (centres undefined) | x | 18 | x | x | x | x | x | x
O=C(NNC(=O)c1nn(-c2ccc(F)cc2)ccc1=O)c1ccc(C(F)(F)F)cc1 | -10 | 14 | 70* | -1 | 5 | 0 | 0 | 86*
CSc1ccc(CNC(=O)C2(C)CCCN2CC(C)C)cc1 (centres undefined) | x | 9 | x | x | x | x | x | x
Cn1nc(N)c2c(-c3ccc(Cl)cc3)c(C#N)c(N)nc21 | 3 | 21 | 72* | 11 | -1 | -3 | 1 | 73*
O=C(COc1ccc2c(c1)CCC2)NCc1ccccc1 | 2 | 11 | 9 | 5 | -3 | -7 | x | x
COc1cccc2sc(N(CCCN(C)C)C(=O)c3ccc(S(=O)(=O)N4CCc5ccccc5C4)cc3)nc12 | 37 | 11 | 64* | -12 | 0 | 2 | -4 | 99*
C[N+](C)(CCOc1ccccc1)Cc1ccccc1 | x | -90 | x | x | x | x | x | x
Cc1cc(C)c2[nH]c(O)c(N=NC(=S)NCC3CCCO3)c2c1 (centres undefined) | -12 | 32 | 91* | 5 | 4 | 7 | -6 | 94*
Cc1c(NC(=O)c2cccc(NC(=O)C(C)Oc3ccccc3)c2)c(=O)n(-c2ccccc2)n1C (centres undefined) | x | -15 | x | x | x | x | x | x
COCCCn1c(N)c(-c2nc3ccccc3n2C)c2nc3ccccc3nc21 | -2 | -209 | 62* | -6 | -1 | 1 | -1 | 59*
Cc1ccc(C(=O)Nc2ccncc2)cc1S(=O)(=O)N1CCCCC1 | x | 12 | x | x | x | x | x | x
O=C1c2cccc3cccc(c23)N1Cc1cccc(F)c1 | 18 | -306 | 76* | -26 | 2 | 4 | -2 | 90*
CCCCN(CC)CCNC(=O)c1cc2c(=O)n(C)c3ccccc3c2n1C | 7 | -186 | 57* | -23 | -12 | -21 | -1 | 53*
